For 17 compounds, inhibition of growth results are on record in ChEMBL document CHEMBL5357072, “Structural Modification of Noscapine via Photoredox/Nickel Dual Catalysis for the Discovery of S-Phase Arresting Agents” (ACS Med Chem Lett, 2024).

Common to all, as to assay type: functional
What all share (details): read-out: GI

The test system of one test is U-251. Put plainly: Antiproliferative activity against human U-251 cells assessed as cell growth inhibition at 10 uM incubated for 48 hrs by CCK8 assay relative to control. In outline:
(§1)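 Single-concentration screen of six cancer cell lines. Cells were exposed to 10 μM compound and growth was measured by CCK-8 assay. Results are reported as inhibition rate at 10 μM.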

A further test concerns JeKo-1. Put plainly: Antiproliferative activity against human JeKo-1 cells assessed as cell growth inhibition at 10 uM incubated for 48 hrs by CCK8 assay relative to control. In outline: as §1
Another test relates to MOLM-13. Put plainly: Antiproliferative activity against human MOLM-13 cells assessed as cell growth inhibition at 10 uM incubated for 48 hrs by CCK8 assay relative to control. The gist of the method: as §1
The subject of another test is HeLa. Put plainly: Antiproliferative activity against human HeLa cells assessed as cell growth inhibition at 10 uM incubated for 48 hrs by CCK8 assay relative to control. In outline:
as §1

The test system of a further test is A549. Put plainly: Antiproliferative activity against human A549 cells assessed as cell growth inhibition at 10 uM incubated for 48 hrs by CCK8 assay relative to control. The gist of the method:
as §1

The test system of a further test is NB-4. Put plainly: Antiproliferative activity against human NB4 cells assessed as cell growth inhibition at 10 uM incubated for 48 hrs by CCK8 assay relative to control. In outline:
as §1

As for `COc1ccc2c(c1OC)C(=O)O[C@@H]2[C@H]1c2c(c(C3CCN(C(=O)OC(C)(C)C)CC3)c3c(c2OC)OCO3)CCN1C(=O)OC(C)(C)C`, the inhibition of growth at 10 µM in the test with U-251 is less than 5%; in the test on JeKo-1 it was 22.3%; with MOLM-13 it was 62.9%; in the test with HeLa it was 17.5%; in the test on A549, 14.7%; in the test with NB-4, 21.2%.

Turning to `COc1ccc2c(c1OC)C(=O)O[C@@H]2[C@H]1c2c(c(C3CCOCC3)c3c(c2OC)OCO3)CCN1C(=O)OC(C)(C)C`, the inhibition of growth at 10 µM in the test on U-251 is less than 5%; with JeKo-1, 12%; in the test with MOLM-13 it was 36.8%; in the test on HeLa it was less than 5%; in the test on A549, less than 5%; with NB-4, 4.36%.

Consider `COc1ccc2c(c1OC)C(=O)O[C@@H]2[C@H]1c2c(c(CCCC(F)(F)F)c3c(c2OC)OCO3)CCN1C(=O)OC(C)(C)C`, for which the inhibition of growth at 10 µM in the test on U-251 was less than 5%; in the test with JeKo-1, 25.6%; with MOLM-13, 36%; with HeLa, less than 5%; with A549, less than 5%; with NB-4 it was 31.5%.

`COc1ccc2c(c1OC)C(=O)O[C@@H]2[C@H]1c2c(c(CC3CCCC3)c3c(c2OC)OCO3)CCN1C(=O)OC(C)(C)C`: the inhibition of growth at 10 µM in the test with U-251 is 12%; in the test on JeKo-1, 6.68%; in the test with MOLM-13, 51.3%; in the test with HeLa, less than 5%; in the test on A549, less than 5%; with NB-4, 20.8%.

With `COc1ccc2c(c1OC)C(=O)O[C@@H]2[C@H]1c2c(c(CC3CCN(C(=O)OC(C)(C)C)CC3)c3c(c2OC)OCO3)CCN1C(=O)OC(C)(C)C`, the inhibition of growth at 10 µM is less than 5% in the test on U-251; 22.7% in the test with JeKo-1; 58.1% in the test on MOLM-13; less than 5% in the test on HeLa; less than 5% in the test with A549; 37.3% with NB-4.

As for `CCC(C)Cc1c2c(c(OC)c3c1OCO3)[C@H]([C@H]1OC(=O)c3c1ccc(OC)c3OC)N(C(=O)OC(C)(C)C)CC2` (some centres not stated), the inhibition of growth at 10 µM in the test with U-251 was less than 5%; in the test on JeKo-1 it was 24%; in the test on MOLM-13, 51.2%; in the test with HeLa, 6.92%; with A549 it was less than 5%; with NB-4, 9.33%.

As to `COc1ccc2c(c1OC)C(=O)O[C@@H]2[C@H]1c2c(c(C3CC3)c3c(c2OC)OCO3)CCN1C(=O)OC(C)(C)C`, the inhibition of growth at 10 µM in the test on U-251 was less than 5%; with JeKo-1 it was 6.87%; in the test with MOLM-13, 19.5%; in the test with HeLa, less than 5%; in the test on A549, less than 5%; in the test with NB-4, 7.63%.

`CCOP(=O)(CCc1c2c(c(OC)c3c1OCO3)[C@H]([C@H]1OC(=O)c3c1ccc(OC)c3OC)N(C(=O)OC(C)(C)C)CC2)OCC`: the inhibition of growth at 10 µM in the test with U-251 is less than 5%; with JeKo-1, 12.1%; with MOLM-13, 31.1%; in the test with HeLa, less than 5%; in the test with A549, less than 5%; with NB-4, 6.64%.

With `COc1ccc2c(c1OC)C(=O)O[C@@H]2[C@H]1c2c(c(C3CCCCCC3)c3c(c2OC)OCO3)CCN1C(=O)OC(C)(C)C`, the inhibition of growth at 10 µM was 20.5% in the test with U-251; 10.3% with JeKo-1; 39.4% with MOLM-13; less than 5% with HeLa; less than 5% in the test on A549; less than 5% in the test with NB-4.

As to `COc1ccc2c(c1OC)C(=O)O[C@@H]2[C@H]1c2c(c(C3CCC3)c3c(c2OC)OCO3)CCN1C(=O)OC(C)(C)C`, the inhibition of growth at 10 µM is less than 5% in the test with U-251; less than 5% in the test with JeKo-1; 40.4% in the test on MOLM-13; less than 5% with HeLa; less than 5% in the test with A549; 13.5% in the test with NB-4.

`COCCCc1c2c(c(OC)c3c1OCO3)[C@H]([C@H]1OC(=O)c3c1ccc(OC)c3OC)N(C(=O)OC(C)(C)C)CC2`: the inhibition of growth at 10 µM in the test with U-251 was less than 5%; with JeKo-1 it was 23.3%; in the test with MOLM-13, 30.4%; with HeLa it was less than 5%; in the test with A549 it was less than 5%; in the test on NB-4, 27.2%.

As for `COc1ccc2c(c1OC)C(=O)O[C@@H]2[C@H]1c2c(c(CC3CCC3)c3c(c2OC)OCO3)CCN1C(=O)OC(C)(C)C`, the inhibition of growth at 10 µM in the test on U-251 was less than 5%; in the test with JeKo-1 it was 6.67%; in the test on MOLM-13, 53.1%; in the test on HeLa, less than 5%; in the test with A549, less than 5%; in the test with NB-4 it was 8.8%.

As to `COc1ccc2c(c1OC)C(=O)O[C@@H]2[C@H]1c2c(c(CC3CCN(C(=O)OC(C)(C)C)C3)c3c(c2OC)OCO3)CCN1C(=O)OC(C)(C)C` (some centres not stated), the inhibition of growth at 10 µM was less than 5% in the test on U-251; 7.92% in the test on JeKo-1; 52.5% with MOLM-13; less than 5% with HeLa; less than 5% in the test on A549; 23.2% in the test with NB-4.

As for `COc1ccc2c(c1OC)C(=O)O[C@@H]2[C@H]1c2c(c(C3CCC(C)(C)CC3)c3c(c2OC)OCO3)CCN1C(=O)OC(C)(C)C`, the inhibition of growth at 10 µM in the test with U-251 was less than 5%; with JeKo-1 it was 7.49%; in the test on MOLM-13 it was 47.6%; in the test with HeLa, less than 5%; in the test with A549, less than 5%; in the test with NB-4 it was 29.6%.

As for `COc1ccc2c(c1OC)C(=O)O[C@@H]2[C@H]1c2c(c(CC3CC3)c3c(c2OC)OCO3)CCN1C(=O)OC(C)(C)C`, the inhibition of growth at 10 µM in the test with U-251 was less than 5%; in the test with JeKo-1, less than 5%; with MOLM-13 it was 43.6%; in the test on HeLa it was less than 5%; with A549 it was less than 5%; with NB-4, 8.2%.

As for `COc1ccc2c(c1OC)C(=O)O[C@@H]2[C@H]1c2c(c(CCNC(=O)OC(C)(C)C)c3c(c2OC)OCO3)CCN1C(=O)OC(C)(C)C`, the inhibition of growth at 10 µM in the test on U-251 is less than 5%; in the test with JeKo-1 it was 14%; with MOLM-13, 43.5%; in the test with HeLa it was less than 5%; in the test on A549, less than 5%; in the test with NB-4, 29.9%.

For the compound `COc1ccc2c(c1OC)C(=O)O[C@@H]2[C@H]1c2c(c(CC[Si](C)(C)C)c3c(c2OC)OCO3)CCN1C(=O)OC(C)(C)C`, the inhibition of growth at 10 µM in the test with U-251 was less than 5%; in the test on JeKo-1, less than 5%; with MOLM-13, 46.9%; in the test with HeLa, less than 5%; in the test with A549, less than 5%; in the test with NB-4, 21.9%.
